In ChEMBL document CHEMBL1764999, “In vitro characterization of human peptide transporter hPEPT1 interactions and passive permeation studies of short cationic antimicrobial peptides” (J Med Chem, 2011):
In brackets after ≈: the same amount, converted by molar mass. Square brackets hold non-standard residues; d marks the D form. Peptide text beside a SMILES is read from it. * marks the point of attachment. Phe(4-guanidino) = N=C(N)Nc1ccc(C[C@H](N)C(=O)O)cc1; Bip = N[C@@H](Cc1ccc(-c2ccccc2)cc1)C(=O)O; Dip = N[C@H](C(=O)O)C(c1ccccc1)c1ccccc1; NHBn = c1ccc(CN*)cc1

Columns and labels:
[1] = tested on: Staphylococcus aureus; test: Antibacterial activity against Staphylococcus aureus by micro dilution method; format: functional
[2] = tested on: Escherichia coli; test: Antibacterial activity against Escherichia coli by micro dilution method; format: functional
[3] = tested on: Staphylococcus aureus; test: Antibacterial activity against methicillin-resistant Staphylococcus aureus by micro dilution method; format: functional
[4] = Apparent permeability of the compound by PAMPA; format: ADME
[5] = target: T1, Solute carrier family 15 member 1 (Homo sapiens) (UniProt P46059); test: Inhibition of human PEPT1 expressed in Xenopus laevis oocytes assessed as effect on glycylsarcosine-induced transport-associated flux rate current at 0.25 to 1 mM at -60 mV membrane potential by two-electrode voltage clamp method; format: cell-based; details: Oocyte
T1 sequence (whole entry): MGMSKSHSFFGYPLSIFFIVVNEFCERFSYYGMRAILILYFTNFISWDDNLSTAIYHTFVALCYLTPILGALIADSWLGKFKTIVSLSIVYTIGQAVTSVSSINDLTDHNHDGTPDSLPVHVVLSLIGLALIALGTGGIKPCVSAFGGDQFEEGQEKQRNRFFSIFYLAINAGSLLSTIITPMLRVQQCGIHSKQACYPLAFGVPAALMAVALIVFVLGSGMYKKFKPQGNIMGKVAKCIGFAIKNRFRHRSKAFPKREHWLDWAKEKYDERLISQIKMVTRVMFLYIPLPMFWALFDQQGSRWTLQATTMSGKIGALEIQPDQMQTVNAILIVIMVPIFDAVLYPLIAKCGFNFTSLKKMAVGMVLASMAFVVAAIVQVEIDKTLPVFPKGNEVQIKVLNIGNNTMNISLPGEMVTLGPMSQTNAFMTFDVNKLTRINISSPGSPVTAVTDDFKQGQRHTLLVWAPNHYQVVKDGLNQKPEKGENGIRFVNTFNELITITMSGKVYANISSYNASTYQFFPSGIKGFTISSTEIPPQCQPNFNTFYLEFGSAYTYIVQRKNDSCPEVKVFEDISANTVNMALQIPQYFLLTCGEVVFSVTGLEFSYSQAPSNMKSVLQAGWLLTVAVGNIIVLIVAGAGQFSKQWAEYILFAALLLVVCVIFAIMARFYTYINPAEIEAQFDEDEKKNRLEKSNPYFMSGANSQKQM
Outline: (§1)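 The hPEPT1 cRNA-injected oocytes were clamped at -60 mV in Barth's solution with HEPES replaced by MES (pH 6.5), at room temperature. Currents from 1 mM Gly-Sar were recorded with and without test peptide (0.25-1.0 mM) at steady state. Flux used a 3.80 mm² surface. Inhibition is residual current as % of the Gly-Sar current. IC50 was fitted from mean inhibitions by Michaelis-Menten.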

[6] = target: T1, Solute carrier family 15 member 1 (Homo sapiens); test: Inhibition of human PEPT1 expressed in Xenopus laevis oocytes assessed as Inhibition of glycylsarcosine-induced transport-associated current at 0.25 to 1 mM at -60 mV membrane potential by two-electrode voltage clamp method; format: cell-based; details: Oocyte; outline: as §1
[7] = target: T1, Solute carrier family 15 member 1 (Homo sapiens); test: Activity of human PEPT1 expressed in Xenopus laevis oocytes assessed as induction of transport-associated flux rate current at 1 mM at -60 mV membrane potential by two-electrode voltage clamp method; format: cell-based; details: Oocyte
Outline: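 Oocytes were collagenase-treated (2.5 mg/mL, 70 min) and injected with ~25 ng hPEPT1 cRNA, then held 3-5 days at 17 °C. Superfused at room temperature with MES-buffered Barth's, pH 6.5, clamped at -60 mV. Current is the difference with vs without test peptide, taken 20-30 s after application. Flux in pmol/(s cm²) assumes a 3.80 mm² oocyte surface. Mean of three oocytes.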

[8] = target: T2, Solute carrier family 15 member 1 (Homo sapiens, UniProt P46059); test: Inhibition of human PEPT1 expressed in Xenopus laevis oocytes assessed as inhibition of glycylsarcosine-induced transport-associated current at -60 mV membrane potential by two-electrode voltage clamp method; format: cell-based, Oocyte; outline: as §1
T2 sequence (P46059 whole entry): T1 sequence (whole entry)

Compound	MIC [1]	MIC [2]	MIC [3]	Papp ([4]; read-out: Papp)	Activity [5]	inhibition [6]	Activity [7]	IC50 [8]	Papp [4]
N=C(N)NCCC[C@H](NC(=O)[C@H](Cc1ccc(-c2ccccc2)cc1)NC(=O)[C@@H](N)CCCNC(=N)N)C(=O)NCc1ccccc1 (H-Arg-[Bip]-Arg-NHBn)	5 µg/mL (≈ 7.78 µM)	100 µg/mL (≈ 156 µM)	5 µg/mL (≈ 7.78 µM)	0.01 ×10⁻⁶ cm/s					
COC(=O)[C@H](CCCN=C(N)N)NC(=O)[C@@H](N)Cc1ccc(-c2ccccc2)cc1 (H-[Bip]-Arg-OMe)	150 µg/mL (≈ 365 µM)	> 200 µg/mL		1.06 ×10⁻⁶ cm/s	57.2 pmol/(s.cm2)	10.4%			
N=C(N)NCCC[C@H](NC(=O)[C@@H](N)Cc1ccc(-c2ccccc2)cc1)C(=O)O (H-[Bip]-Arg-OH)							10.7%		
COCCc1ccc(OCC(O)CNC(C)C)cc1 (stereo not given) [METOPROLOL]				3.23 ×10⁻⁶ cm/s					
NCCCC[C@H](NC(=O)[C@H](Cc1ccc(-c2ccccc2)cc1)NC(=O)[C@@H](N)CCCCN)C(=O)NCc1ccccc1 (H-Lys-[Bip]-Lys-NHBn)	15 µg/mL (≈ 25.6 µM)	> 150 µg/mL	25 µg/mL (≈ 42.6 µM)	0.26 ×10⁻⁶ cm/s					
N=C(N)NCCC[C@H](NC(=O)[C@H](Cc1c[nH]c2ccccc12)NC(=O)[C@@H](N)CCCNC(=N)N)C(=O)NCc1ccccc1 (H-Arg-Trp-Arg-NHBn)	75 µg/mL (≈ 124 µM)	> 150 µg/mL	25 µg/mL (≈ 41.3 µM)	0.77 ×10⁻⁶ cm/s	3.8 pmol/(s.cm2)	87.6%			
CC(C)(C)c1cc(C(C)(C)C)c2[nH]c(C(C)(C)C)c(C[C@H](N)C(=O)N[C@@H](CCCNC(=N)N)C(N)=O)c2c1	15 µg/mL (≈ 28.4 µM)	> 150 µg/mL	15 µg/mL (≈ 28.4 µM)	0.43 ×10⁻⁶ cm/s	34.8 pmol/(s.cm2)	20.3%		0.6 mM	
N=C(N)NCCC[C@H](N)C(=O)N[C@@H](Cc1c[nH]c2ccccc12)C(=O)N[C@@H](Cc1ccc(NC(=N)N)cc1)C(=O)NCc1ccccc1 (H-Arg-Trp-[Phe(4-guanidino)]-NHBn)	50 µg/mL (≈ 76.5 µM)	> 150 µg/mL	10 µg/mL (≈ 15.3 µM)	0.47 ×10⁻⁶ cm/s					
CC(C)(C)NCC(O)c1cc(O)cc(O)c1 (stereo not given) [TERBUTALINE]				0.4 ×10⁻⁶ cm/s					
N=C(N)NCCC[C@H](NC(=O)[C@@H](N)CCCNC(=N)N)C(=O)N[C@@H](Cc1c[nH]c2ccccc12)C(=O)NCc1ccccc1 (H-Arg-Arg-Trp-NHBn)	75 µg/mL (≈ 124 µM)	> 150 µg/mL	25 µg/mL (≈ 41.3 µM)	0.96 ×10⁻⁶ cm/s					
NC(N)=NCCC[C@H](NC(=O)[C@@H](N)Cc1c[nH]c2ccccc12)C(=O)NCc1ccccc1 (H-Trp-Arg-NHBn)							1.2%		
N=C(N)NCCC[C@H](NC(=O)[C@@H](NC(=O)[C@@H](N)CCCNC(=N)N)C(c1ccccc1)c1ccccc1)C(=O)NCc1ccccc1 (H-Arg-[Dip]-Arg-NHBn)	25 µg/mL (≈ 38.9 µM)	> 150 µg/mL	10 µg/mL (≈ 15.6 µM)	0.42 ×10⁻⁶ cm/s					
N=C(N)NCCC[C@H](N)C(=O)N[C@@H](Cc1ccc(NC(=N)N)cc1)C(=O)N[C@@H](Cc1c[nH]c2ccccc12)C(=O)NCc1ccccc1 (H-Arg-[Phe(4-guanidino)]-Trp-NHBn)	50 µg/mL (≈ 76.5 µM)	> 150 µg/mL	15 µg/mL (≈ 22.9 µM)	0.38 ×10⁻⁶ cm/s					
NC(=O)[C@H](CCCN=C(N)N)NC(=O)[C@H](Cc1c[nH]c2ccccc12)NC(=O)[C@@H](N)CCCN=C(N)N (H-Arg-Trp-Arg-NH2)	> 200 µg/mL	> 200 µg/mL		2.37 ×10⁻⁶ cm/s	61.8 pmol/(s.cm2)	15.1%		2.7 mM	
NS(=O)(=O)c1cc2c(cc1Cl)N=CNS2(=O)=O [CHLOROTHIAZIDE]									0.03 ×10⁻⁶ cm/s
CC(C)(C)c1cc(C(C)(C)C)c2[nH]c(C(C)(C)C)c(C[C@H](NC(=O)[C@@H](N)CCCNC(=N)N)C(=O)N[C@@H](CCCNC(=N)N)C(=O)NCc3ccccc3)c2c1	2.5 µg/mL (≈ 3.23 µM)	7.5 µg/mL (≈ 9.69 µM)	2.5 µg/mL (≈ 3.23 µM)						
CC(C)(C)c1cc(C(C)(C)C)c2[nH]c(C(C)(C)C)c(C[C@H](N)C(=O)N[C@@H](CCCNC(=N)N)C(=O)NCCc3ccccc3)c2c1	2.5 µg/mL (≈ 3.96 µM)	10 µg/mL (≈ 15.8 µM)	2.5 µg/mL (≈ 3.96 µM)	5.27 ×10⁻⁶ cm/s					
N=C(N)NCCC[C@H](NC(=O)[C@H](Cc1ccccc1)NC(=O)[C@@H](N)CCCNC(=N)N)C(=O)NCc1ccccc1 (H-Arg-Phe-Arg-NHBn)	150 µg/mL (≈ 265 µM)	> 150 µg/mL	75 µg/mL (≈ 132 µM)	2.31 ×10⁻⁶ cm/s					
N=C(N)NCCC[C@H](NC(=O)[C@H](Cc1ccc(-c2ccccc2)cc1)NC(=O)[C@@H](N)CCCNC(=N)N)C(N)=O (H-Arg-[Bip]-Arg-NH2)	200 µg/mL (≈ 362 µM)		50 µg/mL (≈ 90.5 µM)	0.01 ×10⁻⁶ cm/s	56.7 pmol/(s.cm2)	-3.3%			
N=C(N)NCCC[C@H](NC(=O)[C@@H](N)Cc1c[nH]c2ccccc12)C(=O)O (H-Trp-Arg-OH)							43.5%		
N=C(N)Nc1ccc(C[C@H](NC(=O)[C@H](Cc2ccc(-c3ccccc3)cc2)NC(=O)[C@@H](N)Cc2ccc(NC(=N)N)cc2)C(=O)NCc2ccccc2)cc1 (H-[Phe(4-guanidino)]-[Bip]-[Phe(4-guanidino)]-NHBn)	< 2.5 µg/mL	75 µg/mL (≈ 102 µM)	5 µg/mL (≈ 6.77 µM)	0.9 ×10⁻⁶ cm/s					
N=C(N)NCCC[C@H](NC(=O)[C@@H](NC(=O)[C@@H](N)CCCNC(=N)N)C(c1ccccc1)c1ccccc1)C(N)=O (H-Arg-[Dip]-Arg-NH2)	100 µg/mL (≈ 181 µM)	> 150 µg/mL	> 150 µg/mL	0.83 ×10⁻⁶ cm/s					
NCCCC[C@H](NC(=O)[C@H](Cc1ccc(-c2ccccc2)cc1)NC(=O)[C@@H](N)CCCCN)C(N)=O (H-Lys-[Bip]-Lys-NH2)	> 200 µg/mL			0.06 ×10⁻⁶ cm/s					
